Assay: Toxicity liver stage against HepG2, at 10uM
Assay type: cell-based
Set-up: test concentration 10 uM, cell line HepG2-A16-CD81EGFP
Conditions: human, HepG2-A16-CD81EGFP cells; read-out: INHIBITION
Summary of the method: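 Uninfected HepG2-A16-CD81EGFP cells, 3 × 10^3 per well, 1536-well, plated on prespotted compound at 10 μM final, parasite-free screening media added to match infected plates; puromycin 10 μM positive, DMSO 0.5% negative; run in parallel with 48 h PbLuc assay at 37 °C, 5% CO2; viability by CellTiter-Glo luminescence, normalized to controls.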

Compound	cytotoxicity at 10 µM [%]
CC(C)c1ccc(CNC(C)c2ccc(S(C)(=O)=O)cc2)cc1 (stereo unspecified)	13.9
CCCN1C(=O)[C@@H]2[C@@H](CCN2C(=O)COC)N(Cc2cccs2)C1=O	0.121
COCC(=O)N1CCN(C(=O)c2cccs2)C[C@H]1C(=O)OC	-0.655
CS(=O)(=O)N1CC[C@H](c2nc3ccc(C(F)(F)F)cc3[nH]2)C1	0.0915
Cc1ccc(Cl)cc1NC(=O)Nc1c[nH]c(=O)[nH]c1=O	-7.58
CCOCCNC(=O)[C@@H]1CCCN1c1nccc(Nc2ccccc2)n1	2.66
CCCC1CN(CC(C)C)C(=O)c2cccnc2O1 (stereo unspecified)	3.04
CC(C)(CO)Nc1c(NCc2ccccn2)c(=O)c1=O	0.122
O=C1CC(c2ccsc2)c2cnn(C3CCCC3)c2N1 (stereo unspecified)	-0.524
COc1ccc(NC(=O)c2nc(C)sc2C)cn1	-2.52
Cc1cc(=O)[nH]c(-n2nc(C)c(CCC(=O)NCc3ccco3)c2C)n1	-5.33
COCC(=O)Nc1cnc(N2CCN(c3ccccc3)CC2)nc1	-9.87
COc1cc(NC(=O)C2CC(=O)N(c3cccc(F)c3)C2)ncn1 (stereo unspecified)	-1.73
c1coc(CN2CCC3(CC2)COC(COCC2CCOCC2)C3)c1 (stereo unspecified)	4.67
CC1=Nc2c(c(O)nn2C2CCOCC2)C(c2cccnc2)S1 (stereo unspecified)	5.11
O=C(NCCc1nccs1)C(c1ccccc1)n1cnnn1 (stereo unspecified)	5.28
O=C1CC(c2ccc3c(c2)OCO3)c2cn[nH]c2N1 (stereo unspecified)	13.3
CN(C)C(=O)N1CCc2c(CNc3ncccn3)cncc2C1	-3.55
CCCN1CCN(C(=O)CCn2nc(C(F)(F)F)c(Br)c2C)CC1	-8.71
O=C(O)c1cnc(N2CCC(O)CC2)nc1COc1cccc(F)c1	-9.09
CCN(CC)CCNC(=O)c1nn(CC)cc1Cl	2.58
CCc1noc(C2CCCCN2C(=O)c2ccn(C3CCCC3)n2)n1 (stereo unspecified)	11.8
CN(C)CCn1nc(C2CCN(S(=O)(=O)N(C)C)C2)c2cccnc21 (stereo unspecified)	-2.15

Compound	cytotoxicity at 10 µM [%]
Cc1nn(C)cc1CN1CCC(c2ncc(Cl)cc2S(C)(=O)=O)CC1	-0.1
O=C(O)c1ccccc1-c1ccc(CN2CC(c3ccncn3)C2)o1	4.54
CN1CCN([C@@H]2CN(C(=O)CCOc3ccccc3)C[C@H]2O)CC1	1.17
O[C@H]1CN(CCCOc2ccccc2F)CC[C@@]12CCCO2	3.06
Nc1ncnc2nc(C3CCN(C(=O)Cc4ccccc4)C3)ccc12 (stereo unspecified)	2.65
Cc1c[nH]c(C2CCCN(Cc3cccc(C(=O)O)c3)C2)n1 (stereo unspecified)	9.59
CC(=O)N1CC(C(=O)NCCc2ncc(C)s2)C1	-1.33
CC(C)(C)OC(=O)N[C@@H]1C[C@@H](O)CN(C(=O)c2ccc(F)cc2)C[C@H]1O	2.57
O=C(CO)N1CCCC(c2cc(C(F)(F)F)[nH]n2)C1 (stereo unspecified)	-5.12
Cc1cncc(C2CCN(C(=O)CCc3ccnn3C)CC2)n1	-28.8
CC(CN1CCCC1=O)NC(=O)Nc1ccccc1Cn1cccn1 (stereo unspecified)	-1.33
OCCOCCN1CCCC1c1cccc(Cl)c1 (stereo unspecified)	-1.78
N#Cc1ccc(S(=O)(=O)NC(=O)c2ccc3c(c2)COC3)cc1	1.39
O=C(Nc1ccc(-c2csnn2)cc1)NC(CCO)C1CC1 (stereo unspecified)	15.6
CC(C)(C)n1cc(CNC2CCN(C(=O)c3ccco3)CC2)cn1	-8.08
COc1ccccc1CNC(=O)C(C)N1CC(n2nc(C)cc2C)C1 (stereo unspecified)	7.54
CN(Cc1c(F)cccc1Cl)C(=O)Nc1cnn(CC(N)=O)c1	-6.39
Cc1nc(CC(=O)NS(=O)(=O)c2cccc3cnccc23)cs1	5.75
Cc1cc(C)cc(N(CCC#N)C(=O)CN2CCCC2c2cccs2)c1 (stereo unspecified)	-1.61
c1cc(CCN2CCCC2CN2CCCC2)ccn1 (stereo unspecified)	-2.35
Cc1ccnn1-c1ccc(C(=O)N2CCN(c3cnccn3)CC2)cc1	-2.31
Cc1ccn(-c2ccc(N3CCCN(Cc4ccccc4)CC3)nn2)n1	9.31
O=C(c1cccnc1-n1cncn1)N1CCC(Nc2ccccc2)CC1	7.1

Compound	cytotoxicity at 10 µM [%]
CN(CCc1cccs1)C(=O)Nc1cnn(CC2CCCO2)c1 (stereo unspecified)	-2.66
Cc1nc(CC(=O)N2CCOC(c3nc(C(C)(C)C)n[nH]3)C2)cs1 (stereo unspecified)	4.06
Cc1nccn1-c1cc(CNC(=O)c2ccnc(N(C)C)c2)ccn1	2.32
COc1cccc(CCNC(=O)NC(C)C)c1O	2.27
c1ccc(NCc2ccc(Cn3ccnc3)cc2)nc1	70.9
COC(=O)CN(C(=O)c1ccc(-n2ccnc2)cc1)C1CC1	-5
Cc1nnc(N2CCCC2)c(C(N)=O)c1C	7.19
CC(CO)CNC(=O)c1cc2cccc(F)c2o1 (stereo unspecified)	8.13
COC(=O)c1ccc(Cn2cnc(C#N)n2)cc1	-4.74
CS(=O)(=O)CC1(CNc2cc(C#N)c3cc(Cl)ccc3n2)CC1	-4.06
O=C(c1cc(F)ccc1O)N1CCN(C(=O)C2CCC2)CC1	1.22
Cc1cc(NC(=O)N(Cc2ccc(C#N)cc2)C(C)C)no1	-17
CCn1cc(CNC2CCN(c3c(F)cccc3F)C2)cn1 (stereo unspecified)	-2.93
CCN(CC)S(=O)(=O)c1ccc(CNC(=O)c2cc(C)on2)cc1	27.4
CCc1nsc(NC2CCOC3(CCCC3)C2)n1 (stereo unspecified)	13
CCOc1ccc(C#N)cc1NC(=O)N1CCC(N2CCCC2)C1 (stereo unspecified)	-7.35
CC(C)c1nnc2n1CCN(C(=O)c1ccc3c(c1)COC3)C2	-6.22
O=C(NCCc1nnc2n1CCCCC2)N1CCC2(CCOC2)C1 (stereo unspecified)	4.18
O=C(O)c1cn(CC2CCCN(c3cnc4ccccc4n3)C2)nn1 (stereo unspecified)	1.57
CC(C)NC(=O)[C@@H]1C[C@@H](N)CN1C(=O)CCSCc1ccc(F)cc1	-3.43
COc1ccc(CCN2CC(c3nc(CSC)no3)CCC2=O)cc1 (stereo unspecified)	3.11
Cc1cccc(CN2CCN(c3nc(CO)cs3)CC2)c1	-11.6
Cn1cccc1C(=O)N1CCCn2nc(CCC(=O)NC3CC3)cc2C1	5.45

Compound	cytotoxicity at 10 µM [%]
O=C(Cn1ncc(N2CCCC2)cc1=O)Nc1ccc2nccnc2c1	1.83
Cn1cnnc1SCC(=O)NC1CC(=O)N(CCc2cccc(Cl)c2)C1 (stereo unspecified)	2.3
Cc1n[nH]c(C)c1CCN(C)C(=O)c1ccc(CCC(C)(C)O)cc1	6.15
O=C(NCc1cnn2cccnc12)C1CC2(CCNCC2)CN1 (stereo unspecified)	-8.32
O=C(CCNC(=O)c1ccccc1F)NCCNc1cccnc1	-7.55
O=C(c1ccc(Cl)cc1F)N1CCC(Cn2cc(CO)nn2)CC1	-1.36
CN1CCN(C[C@@H]2CN(C(=O)CC3CCCCC3)C[C@@H]2CO)CC1	-8.76
COCc1ccc(C(=O)N2CCC(c3nccn3CC3CC3)CC2)o1	-2.81
CC(C)(C)N1CC(C(=O)N2CCN(CCn3cncn3)CC2)CC1=O (stereo unspecified)	-5.14
C[C@@H]1CN(S(=O)(=O)N2CCCCCC2)C[C@@]1(O)C1CCC1	17.6
COc1ccc2c(=O)n(CC3CC3)ccc2c1OC	12.8
COCCN1CCC(CN(CC2CCCO2)C(=O)CCC(F)(F)F)CC1 (stereo unspecified)	2.13
Cc1cc(C)c2ncn(CCC(C)O)c(=O)c2c1 (stereo unspecified)	2.1
CC(=O)N1CCC(NCc2cccnc2N(C)Cc2ccccc2)CC1	-14.1
CN(CC(=O)N1CCC(Cc2cccc(C(N)=O)c2)C1)C1CCCC1 (stereo unspecified)	-7.92
O=C1CN(c2cc(-c3ccccc3F)nc3ccnn23)CCCN1	2.77
O=C(NC1CC1)C(c1ccccc1)N1CCn2c(nnc2C2CC2)C1 (stereo unspecified)	-6.22
CCOC(=O)CCNC(=O)c1nc(OCC)ccc1Cl	-7.6
CCOc1ccc(Cl)c(C(=O)NCCc2ncc[nH]2)n1	-11.2
NC(=O)c1cnn2c1NCC(CNCCCc1ccccc1)C2 (stereo unspecified)	-9.24
CCc1nc(C2CCCN2CC(=O)Nc2sc(C)c(C)c2C)no1 (stereo unspecified)	-10.9
CC(=O)NCCNC(=O)c1sc(-c2ccc(Cl)s2)nc1C	-1.28
CCS(=O)(=O)c1ccccc1N1CCC(NC(C)=O)CC1	-5.31

Compound	cytotoxicity at 10 µM [%]
CCC(NC(=O)CC(F)(F)F)c1ccccc1OCC(=O)N1CCCC1 (stereo unspecified)	0.145
COc1ccccc1CC(=O)NCc1c(C)nc2cc(=O)[nH]n2c1C	-6.8
COCCNc1ccc(CNC(=O)Nc2cn[nH]c2)cc1	-2.68
CCCn1nc2c(cc1=O)CN(CCCN1CCCC1=O)CC2	-6.49
CCCc1nc(C)c(C(=O)NCCN2CCN(CC)CC2)s1	-10.6
Cc1nc2cc(-c3nccn3C)nn2c(N2CCCC(O)C2)c1C (stereo unspecified)	2.92
c1cncc(CNc2cncc(C3CCCN3)n2)c1 (stereo unspecified)	9.93
c1cncc(CNCc2cccs2)c1	10.1
NC(=O)CCc1cccc(C2CCNCC2)n1	-3.28
O=C(Cc1ccccc1)N1CCC2(CC1)COCCN2CC1CC1	-78.5
CCOC(=O)[C@]12CCCN(Cc3ccco3)C[C@H]1CN(S(C)(=O)=O)C2	6.86
CC(=O)N1CCCC2(CCC(=O)N2Cc2cccnc2)C1 (stereo unspecified)	7.59
Cc1nn(C)c(N2CCOCC2)c1CNC1CCc2cc(F)ccc21 (stereo unspecified)	-9.95
Cc1ccc(CN2C[C@@H]3COC[C@H](NS(C)(=O)=O)[C@@H]3C2)o1	0.415
Clc1ccccc1CN1CCc2nc(C3CCCNC3)ncc2C1 (stereo unspecified)	-19.7
CN(C)CCN1CCO[C@H]2CN(C(=O)c3ccsc3)C[C@H]21	3
COc1ncccc1C(=O)N1CC[C@]2(C[C@@H](Oc3cccnc3)CO2)C1	4.43
O=C(N[C@@H]1CN(Cc2ccccc2)C[C@@H]2CCCO[C@@H]21)C1CC1	-6.12
Cn1cc(CCC(=O)N2C[C@H]3CC[C@@H](C2)N(Cc2ccccn2)C3)cn1	-1.95
